Test results taken from ChEMBL document CHEMBL1156690, “Synthesis, anti-HIV-1 integrase, and cytotoxic activities of 4-chloro-N-(4-oxopyrimidin-2-yl)-2-mercaptobenzenesulfonamide derivatives” (Eur J Med Chem, 2008).

Columns and labels:
SK-MEL-5 = assay: Growth inhibition of human SK-MEL-5 cells; assay type: functional
In short: (§1)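 Run by the US National Cancer Institute in vitro screen against a panel of 53–57 human tumor cell lines. GI₅₀ is defined as the molar concentration inhibiting 50% net cell growth. TGI is the concentration giving total growth inhibition.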

A498 = assay: Growth inhibition of human A498 cells; assay type: functional; in short: as §1
Malme-3M = assay: Growth inhibition of human MALME-3M cells; assay type: functional; in short: as §1
M14 = assay: Growth inhibition of human M14 cells; assay type: functional; in short: as §1
[1] = target: T1, Human immunodeficiency virus type 1 integrase (Human immunodeficiency virus 1, UniProt Q7ZJM1); assay: Inhibition of HIV1 integrase 3' processing activity
In short: (§2)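 HIV-1 integrase (200 nM final) preincubated 30 min at 30 °C with inhibitor in buffer (pH 7.2 MOPS, NaCl, HEPES, EDTA, DTT, 10% glycerol, 7.5 mM MnCl₂, 0.1 mg/ml BSA, 2-mercaptoethanol, 10% DMSO). 20 nM 5'-³²P-labeled linear oligonucleotide substrate then added for 1 h. Quenched with formamide loading dye; products resolved on denaturing 20% polyacrylamide/urea gel. IC₅₀ reported for each step.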

[2] = target: T1, Human immunodeficiency virus type 1 integrase; assay: Inhibition of HIV1 integrase strand transfer activity; in short: as §2
EKVX = assay: Growth inhibition of human EKVX cells; assay type: functional; in short: as §1
SF-268 [3] = assay: (§3) Growth inhibition of human SF268 cells; assay type: functional; in short: as §1
NCI-H522 = assay: Growth inhibition of human NCI-H522 cells; assay type: functional; in short: as §1
SNB-19 = assay: Growth inhibition of human SNB19 cells; assay type: functional; in short: as §1
SNB-75 = assay: Growth inhibition of human SNB75 cells; assay type: functional; in short: as §1
UACC-62 = assay: Growth inhibition of human UACC62 cells; assay type: functional; in short: as §1
SF-268 [4] = assay: as §3; assay type: functional; in short: as §1; remark: listed apart in the source
MOLT-4 = assay: Growth inhibition of human MOLT4 cells; assay type: functional; in short: as §1
SR = assay: Growth inhibition of human SR cells; assay type: functional; in short: as §1
LOX IMVI = assay: Growth inhibition of human LOX IMVI cells; assay type: functional; details: Homo sapiens, LOX IMVI; in short: as §1
BT-549 = assay: Growth inhibition of human BT549 cells; assay type: functional; in short: as §1
T47D = assay: Growth inhibition of human T47D cells; assay type: functional; in short: as §1
CCRF-CEM = assay: Growth inhibition of human CCRF-CEM cells; assay type: functional; in short: as §1
HOP-62 = assay: Growth inhibition of human HOP62 cells; assay type: functional; in short: as §1
NCI-H322M = assay: Growth inhibition of human NCI-H322M cells; assay type: functional; in short: as §1
HCC 2998 = assay: Growth inhibition of human HCC2998 cells; assay type: functional; in short: as §1
KM12 = assay: Growth inhibition of human KM12 cells; assay type: functional; in short: as §1
SN12C = assay: Growth inhibition of human SN12C cells; assay type: functional; in short: as §1
HCT-116 = assay: Growth inhibition of human HCT116 cells; assay type: functional; in short: as §1

T1 sequence (Q7ZJM1 whole entry): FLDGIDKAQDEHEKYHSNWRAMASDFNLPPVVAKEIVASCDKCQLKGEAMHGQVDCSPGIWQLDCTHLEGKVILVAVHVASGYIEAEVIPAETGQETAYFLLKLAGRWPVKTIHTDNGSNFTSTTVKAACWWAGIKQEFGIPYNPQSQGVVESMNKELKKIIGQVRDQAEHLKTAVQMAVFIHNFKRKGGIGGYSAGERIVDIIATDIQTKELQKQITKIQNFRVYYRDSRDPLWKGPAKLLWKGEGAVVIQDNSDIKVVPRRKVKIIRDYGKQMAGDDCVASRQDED

`Cc1cc(S(=O)(=O)Nc2nc3cc(-c4ccccc4)sc3c(=O)n2Cc2ccccc2)c(S)cc1Cl` was tested, and the GI50 (SK-MEL-5) was > 100 µM, the GI50 (A498) was > 100 µM and the GI50 (Malme-3M) was > 100 µM. The GI50 (M14) was > 100 µM, the IC50 [1] was 9 µM and the IC50 [2] was 6 µM. For the same compound, the GI50 (EKVX) was > 100 µM, the GI50 (SF-268 [3]) was > 100 µM and the GI50 (NCI-H522) was > 100 µM. The GI50 (SNB-19) was > 100 µM, the GI50 (SNB-75) was > 100 µM and the GI50 (UACC-62) was > 100 µM. The GI50 (SF-268 [4]) was > 100 µM, the GI50 (MOLT-4) was > 100 µM and the GI50 (SR) was > 100 µM. For the same compound, the GI50 (LOX IMVI) was > 100 µM, the GI50 (BT-549) was > 100 µM and the GI50 (T47D) was > 100 µM. The GI50 (CCRF-CEM) was > 100 µM, the GI50 (HOP-62) was > 100 µM and the GI50 (NCI-H322M) was > 100 µM. The GI50 (HCC 2998) was > 100 µM, the GI50 (KM12) was > 100 µM and the GI50 (SN12C) was > 100 µM. The GI50 (HCT-116) was > 100 µM.
